Measured values: ChEMBL document CHEMBL2202994, “Heteroaryl urea inhibitors of fatty acid amide hydrolase: structure-mutagenicity relationships for arylamine metabolites” (Bioorg Med Chem Lett, 2012)

Columns and labels:
Salmonella typhimurium [1] = assay: Genotoxicity in Salmonella typhimurium TA98 by Ames test in absence of S9 fractions; assay type: toxicity, organism-based; settings: salmonella enterica subsp. enterica serovar typhimurium
Summary of the method: (§1)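 Ames II liquid fluctuation microplate variant of the bacterial reverse mutation assay, run on the free heteroaryl amines released from the urea inhibitors. The TAMix strain mixture (TA7001–TA7006) detects base-pair substitutions and TA98 detects frameshift mutations. For metabolic activation, compounds were preincubated with rat liver S9 extract or run without it. Results were scored as positive or negative.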

Salmonella typhimurium [2] = assay: Genotoxicity in Salmonella typhimurium TA98 by Ames test in presence of S9 fractions; assay type: toxicity, organism-based, S9 Fraction; settings: salmonella enterica subsp. enterica serovar typhimurium; summary of the method: as §1
Salmonella typhimurium [3] = assay: Genotoxicity in Salmonella typhimurium TAMix by Ames test in absence of S9 fractions; assay type: toxicity, organism-based; settings: salmonella enterica subsp. enterica serovar typhimurium; summary of the method: as §1
Salmonella typhimurium [4] = assay: Genotoxicity in Salmonella typhimurium TAMix by Ames test in presence of S9 fractions; assay type: toxicity, organism-based, S9 Fraction; settings: salmonella enterica subsp. enterica serovar typhimurium; summary of the method: as §1
[5] = target: T1, Fatty-acid amide hydrolase 1 (Homo sapiens, UniProt O00519); assay: Inhibition of human FAAH preincubated for 60 mins
T1 sequence (O00519 whole entry): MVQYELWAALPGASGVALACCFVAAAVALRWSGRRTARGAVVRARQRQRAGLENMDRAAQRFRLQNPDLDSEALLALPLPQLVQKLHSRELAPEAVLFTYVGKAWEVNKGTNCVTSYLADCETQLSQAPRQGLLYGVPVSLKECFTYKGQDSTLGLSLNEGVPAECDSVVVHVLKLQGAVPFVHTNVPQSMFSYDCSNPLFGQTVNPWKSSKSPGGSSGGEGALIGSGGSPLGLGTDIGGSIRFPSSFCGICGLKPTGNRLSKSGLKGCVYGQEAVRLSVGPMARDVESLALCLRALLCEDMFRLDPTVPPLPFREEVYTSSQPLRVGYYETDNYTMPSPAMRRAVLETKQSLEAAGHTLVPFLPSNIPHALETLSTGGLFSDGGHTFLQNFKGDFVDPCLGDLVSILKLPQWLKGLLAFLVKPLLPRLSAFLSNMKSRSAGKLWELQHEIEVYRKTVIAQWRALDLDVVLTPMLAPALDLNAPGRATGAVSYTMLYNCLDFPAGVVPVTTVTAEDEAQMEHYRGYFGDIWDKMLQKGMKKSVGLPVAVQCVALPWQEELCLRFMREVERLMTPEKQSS

[6] = target: T2, Fatty-acid amide hydrolase 1 (Rattus norvegicus, UniProt P97612); assay: Inhibition of rat FAAH preincubated for 60 mins
T2 sequence (P97612 whole entry): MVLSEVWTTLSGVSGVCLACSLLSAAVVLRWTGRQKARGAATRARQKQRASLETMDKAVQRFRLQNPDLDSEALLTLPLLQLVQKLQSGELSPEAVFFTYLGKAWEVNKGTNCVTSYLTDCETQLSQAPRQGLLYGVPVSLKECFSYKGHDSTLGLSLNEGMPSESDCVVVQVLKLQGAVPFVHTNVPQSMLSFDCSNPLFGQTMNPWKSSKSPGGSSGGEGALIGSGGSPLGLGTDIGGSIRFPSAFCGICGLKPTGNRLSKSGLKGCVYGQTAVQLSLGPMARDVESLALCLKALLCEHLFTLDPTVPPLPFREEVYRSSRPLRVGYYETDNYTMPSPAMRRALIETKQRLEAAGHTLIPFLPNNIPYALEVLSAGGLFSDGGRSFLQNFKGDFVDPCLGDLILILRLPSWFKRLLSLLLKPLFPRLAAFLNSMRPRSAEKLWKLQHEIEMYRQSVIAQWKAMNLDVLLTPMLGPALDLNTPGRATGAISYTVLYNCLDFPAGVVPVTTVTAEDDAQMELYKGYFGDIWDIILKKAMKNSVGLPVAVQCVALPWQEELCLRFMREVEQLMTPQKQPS

| Structure (SMILES) | Activity (Salmonella typhimurium [1]) | Activity (Salmonella typhimurium [2]) | Activity (Salmonella typhimurium [3]) | Activity (Salmonella typhimurium [4]) | IC50 [5] [nM] | IC50 [6] [nM] |
| --- | --- | --- | --- | --- | --- | --- |
| O=C(Nc1ccccc1)N1CCN(Cc2cccc(Oc3ccc(Cl)cc3)c2)CC1 | Non-toxic | Non-toxic | Non-toxic | Non-toxic | 6 | 300 |
| O=C(Nc1cccnc1)N1CCN(Cc2cccc(Oc3ccc(Cl)cc3)c2)CC1 | Non-toxic | Non-toxic | Non-toxic | Non-toxic | 1.4 | 33 |
| O=C(Nc1cnc2cccnn12)N1CCN(Cc2cccc(Oc3ccc(Cl)cc3)c2)CC1 | Non-toxic | Non-toxic | Non-toxic | Non-toxic | – | 53 |
| O=C(Nc1cccc2nsnc12)N1CCN(Cc2cccc(Oc3ccc(Cl)cc3)c2)CC1 | Non-toxic | Non-toxic | Non-toxic | Non-toxic | – | 25 |
| O=C(Nc1cccc2cn[nH]c12)N1CCN(Cc2cccc(Oc3ccc(Cl)cc3)c2)CC1 | – | Toxic | – | Toxic | – | 6000 |
| Cc1nc2cc(NC(=O)N3CCN(Cc4cccc(Oc5ccc(Cl)cc5)c4)CC3)ccc2o1 | – | Toxic | – | Toxic | – | 200 |
| O=C(Nc1cncc2ccccc12)N1CCN(Cc2cccc(Oc3ccc(Cl)cc3)c2)CC1 | – | Toxic | – | Toxic | – | 8.3 |
| O=C(Nc1cnc2[nH]ccc2c1)N1CCN(Cc2cccc(Oc3ccc(Cl)cc3)c2)CC1 | – | Toxic | – | Toxic | – | 21 |
| O=C(Nc1cnc2cc[nH]c2c1)N1CCN(Cc2cccc(Oc3ccc(Cl)cc3)c2)CC1 | – | Toxic | – | Toxic | – | 1100 |
| O=C(Nc1noc2ccccc12)N1CCN(Cc2cccc(Oc3ccc(Cl)cc3)c2)CC1 | Non-toxic | Non-toxic | Non-toxic | Non-toxic | – | 8.1 |
| O=C(Nc1noc2ncccc12)N1CCN(Cc2cccc(Oc3ccc(Cl)cc3)c2)CC1 | Non-toxic | Non-toxic | Non-toxic | Non-toxic | – | 14 |
| O=C(Nc1noc2cnccc12)N1CCN(Cc2cccc(Oc3ccc(Cl)cc3)c2)CC1 | Non-toxic | Non-toxic | Non-toxic | Non-toxic | – | 0.7 |
| O=C(Nc1noc2ccncc12)N1CCN(Cc2cccc(Oc3ccc(Cl)cc3)c2)CC1 | Non-toxic | Non-toxic | Non-toxic | Non-toxic | – | 2200 |
| O=C(Nc1noc2cccnc12)N1CCN(Cc2cccc(Oc3ccc(Cl)cc3)c2)CC1 | Non-toxic | Non-toxic | Non-toxic | Non-toxic | – | 22 |
| O=C(Nc1cnc2ccccn12)N1CCN(Cc2cccc(Oc3ccc(Cl)cc3)c2)CC1 | Non-toxic | Non-toxic | Non-toxic | Non-toxic | – | 120 |
| O=C(Nc1cn2ccccc2n1)N1CCN(Cc2cccc(Oc3ccc(Cl)cc3)c2)CC1 | Non-toxic | Non-toxic | Non-toxic | Non-toxic | > 10000 | > 10000 |
| O=C(Nc1cccn2ccnc12)N1CCN(Cc2cccc(Oc3ccc(Cl)cc3)c2)CC1 | Non-toxic | Non-toxic | Non-toxic | Non-toxic | – | 3500 |
| O=C(Nc1ccn2ccnc2c1)N1CCN(Cc2cccc(Oc3ccc(Cl)cc3)c2)CC1 | Toxic | Toxic | Toxic | Toxic | – | 2600 |
| O=C(Nc1ccc2nccn2c1)N1CCN(Cc2cccc(Oc3ccc(Cl)cc3)c2)CC1 | Non-toxic | Non-toxic | Non-toxic | Non-toxic | – | 3600 |
| O=C(Nc1cccc2nccn12)N1CCN(Cc2cccc(Oc3ccc(Cl)cc3)c2)CC1 | Non-toxic | Non-toxic | Non-toxic | Non-toxic | – | 5.7 |
| O=C(Nc1cc2nccn2cn1)N1CCN(Cc2cccc(Oc3ccc(Cl)cc3)c2)CC1 | Non-toxic | Non-toxic | Non-toxic | Non-toxic | – | 470 |
| O=C(Nc1ccnc2nccn12)N1CCN(Cc2cccc(Oc3ccc(Cl)cc3)c2)CC1 | Non-toxic | Non-toxic | Non-toxic | Non-toxic | – | 24 |
| O=C(Nc1ccn2ccnc2n1)N1CCN(Cc2cccc(Oc3ccc(Cl)cc3)c2)CC1 | Non-toxic | Non-toxic | Non-toxic | Non-toxic | – | 2400 |
| O=C(Nc1cnccn1)N1CCN(Cc2cccc(Oc3ccc(Cl)cc3)c2)CC1 | Non-toxic | Non-toxic | Non-toxic | Non-toxic | – | 150 |
| O=C(Nc1cccnn1)N1CCN(Cc2cccc(Oc3ccc(Cl)cc3)c2)CC1 | Non-toxic | Non-toxic | Non-toxic | Non-toxic | – | 93 |
| O=C(Nc1cc[nH]n1)N1CCN(Cc2cccc(Oc3ccc(Cl)cc3)c2)CC1 | Non-toxic | Non-toxic | Non-toxic | Non-toxic | – | 150 |
| O=C(Nc1nnn[nH]1)N1CCN(Cc2cccc(Oc3ccc(Cl)cc3)c2)CC1 | Non-toxic | Non-toxic | Non-toxic | Non-toxic | – | 46 |
| O=C(Nc1ccon1)N1CCN(Cc2cccc(Oc3ccc(Cl)cc3)c2)CC1 | Non-toxic | Non-toxic | Non-toxic | Non-toxic | – | – |
| O=C(Nc1nocc1Cl)N1CCN(Cc2cccc(Oc3ccc(Cl)cc3)c2)CC1 | Toxic | Toxic | Toxic | Toxic | – | 20 |
| O=C(Nc1cccc2nonc12)N1CCN(Cc2cccc(Oc3ccc(Cl)cc3)c2)CC1 | – | Toxic | – | Toxic | – | 120 |
